Source: ChEMBL document CHEMBL1130108, “Synthesis of nonhydrolyzable analogues of thiazole-4-carboxamide and benzamide adenine dinucleotide containing fluorine atom at the C2' of adenine nucleoside: induction of K562 differentiation and inosine monophosphate dehydrogenase inhibitory activity” (J Med Chem, 1997)
Several values for one entry are separate records, joined by “and”; a condition that tells them apart may be missing. Equal entries are not always repeated.

Columns and labels:
[1] = biological target: Inosine-5'-monophosphate dehydrogenase 2 (Homo sapiens, UniProt P12268); experiment: The compound was assayed to determine the inhibitory activity against human Inosine-5'-monophosphate dehydrogenase 2
[2] = tested on: K562; experiment: Antiproliferative activity against K562 erythroid leukemic cells was determined.; assay type: functional, cell-based; conditions: Homo sapiens
[3] = tested on: K562; experiment: The concentration used to induce differentiation in K562 cells; assay type: functional, cell-based; conditions: Homo sapiens
Summary of the method: (§1)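 K562 erythroleukemia cells incubated with analogue; differentiation scored as fraction of benzidine-positive cells; percent benzidine-positive cells normalized by dividing by the analogue concentration applied.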

[4] = tested on: K562; experiment: The ability to induce differentiation in K562 cells was estimated by determining the fraction of benzidine positive cells converted following incubation with the compound.; assay type: functional, Homo sapiens; summary of the method: as §1
[5] = Percentage of benzidine positive cells is divided by the concentration used.; assay type: functional; set-up: unit not given here; summary of the method: as §1
[6] = tested on: K562; experiment: Antiproliferative activity against K562 erythroid leukemic cells was determined; NE=no effect; assay type: functional, cell-based, Homo sapiens
[7] = tested on: K562; experiment: The concentration used.; assay type: functional, cell-based; conditions: Homo sapiens; summary of the method: as §1

Structure (SMILES)	IC50 [1] [µM]	IC50 [2] [µM]	Concentration [3] [µM]	Positive cells [4] [%]	Concentration [5]	IC50 [6]	Concentration [7] [µM]
NC(=O)c1csc([C@@H]2O[C@H](COP(=O)(O)CP(=O)(O)OC[C@@H]3O[C@H](n4cnc5c(N)ncnc54)[C@@H](O)[C@H]3O)[C@@H](O)[C@H]2O)n1	0.11	18	14.3	35	–	–	–
NC(=O)c1csc([C@@H]2O[C@H](COP(=O)(O)C(F)(F)P(=O)(O)OC[C@@H]3O[C@H](n4cnc5c(N)ncnc54)[C@H](F)[C@H]3O)[C@@H](O)[C@H]2O)n1	0.8	13	13	40	3.1	–	–
NC(=O)c1cccc([C@@H]2O[C@H](COP(=O)(O)CP(=O)(O)OC[C@@H]3O[C@H](n4cnc5c(N)ncnc54)[C@H](F)[C@H]3O)[C@@H](O)[C@H]2O)c1	175	–	75	9	0.1	Not Active	–
NC(=O)c1csc([C@H]2O[C@@H](COP(=O)(O)OP(=O)(O)OC[C@H]3O[C@@H](n4cnc5c(N)ncnc54)[C@H](O)[C@@H]3O)[C@H](O)[C@@H]2O)n1	–	3.7	15	70	–	–	–
NC(=O)c1csc([C@@H]2O[C@H](COP(=O)(O)OP(=O)(O)OC[C@@H]3O[C@H](n4cnc5c(N)ncnc54)[C@@H](F)[C@H]3O)[C@@H](O)[C@H]2O)n1	2.6	3.8	13	56	10.4	–	–
NC(=O)c1csc([C@@H]2O[C@H](COP(=O)(O)OP(=O)(O)OC[C@@H]3O[C@H](n4cnc5c(N)ncnc54)[C@@H](O)[C@H]3F)[C@@H](O)[C@H]2O)n1	0.7	3.2	2.5	26	10.4	–	–
NC(=O)c1csc([C@@H]2O[C@H](CO)[C@@H](O)[C@H]2O)n1 [TIAZOFURIN]	–	3	15	80	–	–	–
NC(=O)c1csc([C@@H]2O[C@H](COP(=O)(O)CP(=O)(O)OC[C@@H]3O[C@H](n4cnc5c(N)ncnc54)[C@H](F)[C@H]3O)[C@@H](O)[C@H]2O)n1	6	70	14	9.5	0.7	–	–
NC(=O)c1csc([C@@H]2O[C@H](COP(=O)(O)C(F)(F)P(=O)(O)OC[C@@H]3O[C@H](n4cnc5c(N)ncnc54)[C@@H](O)[C@H]3O)[C@@H](O)[C@H]2O)n1	0.3	11	14	48	3.4	–	–
NC(=O)c1cccc([C@@H]2O[C@H](COP(=O)(O)CP(=O)(O)OC[C@@H]3O[C@H](n4cnc5c(N)ncnc54)[C@@H](O)[C@H]3O)[C@@H](O)[C@H]2O)c1	0.8	68	15	–	0.6 and 0.8	–	60
